Laboratory results: ChEMBL document CHEMBL3817820, “Development of Potent and Selective Inhibitors for Group VIA Calcium-Independent Phospholipase A2 Guided by Molecular Dynamics and Structure-Activity Relationships” (J Med Chem, 2016)

Assays:
[1] = target: T1, 85/88 kDa calcium-independent phospholipase A2 (Homo sapiens) (UniProt O60733); test: Inhibition of human group VIA iPLA2 at 0.091 mol fraction using arachidonyl-1-14C PAPC by mixed micelles modified Dole assay
T1 sequence (whole entry): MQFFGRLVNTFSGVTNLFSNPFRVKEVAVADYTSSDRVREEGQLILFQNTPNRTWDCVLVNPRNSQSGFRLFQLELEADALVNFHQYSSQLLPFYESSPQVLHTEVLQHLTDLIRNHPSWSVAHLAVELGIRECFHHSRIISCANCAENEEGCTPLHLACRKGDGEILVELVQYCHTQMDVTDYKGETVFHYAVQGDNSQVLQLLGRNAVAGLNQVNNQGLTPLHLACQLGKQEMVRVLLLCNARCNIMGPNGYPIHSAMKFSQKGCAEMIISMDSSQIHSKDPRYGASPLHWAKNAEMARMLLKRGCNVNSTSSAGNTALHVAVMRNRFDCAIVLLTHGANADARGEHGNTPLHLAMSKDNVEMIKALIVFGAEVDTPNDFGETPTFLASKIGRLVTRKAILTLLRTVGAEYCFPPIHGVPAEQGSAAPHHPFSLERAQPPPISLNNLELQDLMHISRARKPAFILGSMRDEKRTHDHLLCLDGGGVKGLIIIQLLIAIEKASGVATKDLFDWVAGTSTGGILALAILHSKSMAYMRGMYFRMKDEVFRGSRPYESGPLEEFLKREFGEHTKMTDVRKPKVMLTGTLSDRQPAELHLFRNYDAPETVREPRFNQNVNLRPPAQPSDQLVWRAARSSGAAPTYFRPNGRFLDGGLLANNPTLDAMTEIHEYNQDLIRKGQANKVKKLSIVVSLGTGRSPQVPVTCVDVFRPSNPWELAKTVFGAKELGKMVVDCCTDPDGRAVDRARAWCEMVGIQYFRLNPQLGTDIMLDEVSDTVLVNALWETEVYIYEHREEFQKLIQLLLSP
Summary of the method: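 Substrate micelles: 400 μM Triton X-100, 98.3 μM PAPC, 1.7 μM arachidonyl-1-14C PAPC. Buffer: 100 mM HEPES pH 7.5, 2 mM ATP, 4 mM DTT. Inhibitor tested at 0.091 mole fraction from a 5 mM DMSO stock; percent inhibition determined.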

[2] = target: T1, 85/88 kDa calcium-independent phospholipase A2 (Homo sapiens); test: Inhibition of human group VIA iPLA2 using arachidonyl-1-14C PAPC by mixed micelles modified Dole assay
Summary of the method: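 Run in the same micelle substrate (Triton X-100/PAPC/14C-PAPC) in 100 mM HEPES pH 7.5, 2 mM ATP and 4 mM DTT, on compounds showing over 95% inhibition in the screen. Percent inhibition plotted against log mole fraction; XI(50) and its error obtained by nonlinear regression.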

[3] = target: T2, Cytosolic phospholipase A2 (Homo sapiens) (UniProt P47712); test: Inhibition of human group IVA cPLA2 at 0.091 mol fraction using arachidonyl-1-14C PAPC by mixed micelles modified Dole assay
T2 sequence (whole entry): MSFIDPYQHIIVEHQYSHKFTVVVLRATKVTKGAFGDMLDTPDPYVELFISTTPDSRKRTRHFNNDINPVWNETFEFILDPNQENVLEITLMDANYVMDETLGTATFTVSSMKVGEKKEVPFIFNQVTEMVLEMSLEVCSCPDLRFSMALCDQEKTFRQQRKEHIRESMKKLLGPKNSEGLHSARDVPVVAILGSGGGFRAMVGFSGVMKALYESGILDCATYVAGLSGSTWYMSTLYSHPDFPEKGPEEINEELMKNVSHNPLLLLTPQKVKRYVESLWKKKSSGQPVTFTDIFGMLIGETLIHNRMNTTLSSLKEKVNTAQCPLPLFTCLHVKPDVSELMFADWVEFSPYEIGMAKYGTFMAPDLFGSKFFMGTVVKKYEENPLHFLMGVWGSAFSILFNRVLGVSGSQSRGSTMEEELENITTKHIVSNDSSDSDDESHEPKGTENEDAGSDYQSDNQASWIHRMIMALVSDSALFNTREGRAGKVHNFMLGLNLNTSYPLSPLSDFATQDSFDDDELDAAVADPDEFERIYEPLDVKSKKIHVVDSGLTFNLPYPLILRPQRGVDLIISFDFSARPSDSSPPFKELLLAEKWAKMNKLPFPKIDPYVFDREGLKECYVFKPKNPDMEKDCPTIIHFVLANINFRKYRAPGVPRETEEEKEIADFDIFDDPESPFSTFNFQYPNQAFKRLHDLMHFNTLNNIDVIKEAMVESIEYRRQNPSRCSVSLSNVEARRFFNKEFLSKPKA
Summary of the method: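 Buffer: 100 mM HEPES pH 7.5 with 90 μM CaCl2, 2 mM DTT and 0.1 mg/ml BSA. Inhibitor screened at 0.091 mole fraction, added from a 5 mM DMSO stock; percent inhibition recorded.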

[4] = target: T3, Phospholipase A2 group V (Homo sapiens) (UniProt P39877); test: Inhibition of human group V sPLA2 at 0.091 mol fraction using arachidonyl-1-14C PAPC by mixed micelles modified Dole assay
T3 sequence (whole entry): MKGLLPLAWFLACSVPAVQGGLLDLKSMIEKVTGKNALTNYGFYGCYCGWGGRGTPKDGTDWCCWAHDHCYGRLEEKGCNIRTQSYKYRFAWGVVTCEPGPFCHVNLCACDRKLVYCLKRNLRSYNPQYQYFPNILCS

SMILES	inhibition [1] [%]	XI50 [2]	inhibition [3] [%]	inhibition [4] [%]
O=C(CSCCc1ccccc1)C(F)(F)C(F)(F)F	99	0.00015	< 25	< 25
COc1ccc(CCCCC(=O)c2noc(C(C)(C)C)n2)cc1	64		52	35
COc1ccc(CCSCC(=O)C(F)(F)F)cc1	96	9e-05	60	< 25
COc1ccc(CCSCC(=O)C(F)(F)C(F)(F)F)cc1	100	0.00012	61	28
O=C(CSCCc1ccc2ccccc2c1)C(F)(F)F	99	0.0002	88	32
COc1ccc(CCSCC(=O)c2noc(C(C)(C)C)n2)cc1	98	0.0057	70	38
